Data as given in the RNAGym collection of RNA variant scans (doi:10.1126/science.aae0568).
Fewer inactive variants are shown than the library holds.

B1: tRNA (parent)
chain: GUUCCGUUGGCGUAAUGGUAACGCGUCUCCCUCCUAAGGAGAAGACUGCGGGUUCGAGUCCCGUACGGAACG

Variants of: B1
Assay: yeast fitness relative to wild type (ratio to wild type); higher = fitter; tRNA-Arg(CCU), competitive growth, 37 C, YPD
How it was run: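 Gene amplicons from the start population and from each of six end populations were read by 100-nucleotide paired-end sequencing. Those end populations came from pooled Saccharomyces cerevisiae strains carrying tRNA-Arg(CCU) gene variants at the native locus, competed in YPD at 37°C for 24 hours. Fitness relative to wild type was worked out from changes in genotype frequencies. Genotypes needed ≥ 100 starting reads, and estimates < 0.5 were set to 0.5.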

Row | Variant | yeast fitness
1 | U3A U8A C31G A40C G58C C62A G68A | ≤ 0.5
2 | U3A U19C C22G C31G A69C | ≤ 0.5
3 | U3C A40U C49A | 0.577
4 | U3C A20U C24U C30A | 0.656
5 | U3A C60A C61U A69U | 0.597
6 | U3A G12C U28C G56A C60G | ≤ 0.5
7 | U3A G17C G38A | 0.557
8 | U3A G25A G58A | 0.782
9 | U3A U8G C27A C61A G67A | ≤ 0.5
10 | U3A U64G | 0.831
11 | U3A U64C | 1.01
12 | U3A G41C | 0.694
13 | U3A G41A | 0.754
14 | U3A G17A | 0.829
15 | U3A U16C C33G C46U | ≤ 0.5
16 | U3C A42U A45U U64C | 0.885
17 | U3A G9A A20G | 0.665
18 | U3A G58C C60U C66G | ≤ 0.5
19 | U3A U13G C22U A40U C66G | 0.627
20 | U3C A40U G58A A69C | 0.656
21 | U3A G38C | 0.611

Row | Variant | yeast fitness
22 | U3A U19C C22G A45U | ≤ 0.5
23 | U3A G18C A43C G58C | ≤ 0.5
24 | U3A G38A A57U C62U | ≤ 0.5
25 | U3A G52C | 0.645
26 | U3A U35G A43U A57C C62A C66A | ≤ 0.5
27 | U3A G17A C22U A70C | 0.528
28 | U3C A57U | 0.713
29 | U3C C5G A15C C27G A69U | ≤ 0.5
30 | U3A G9A U28G | ≤ 0.5
31 | U3A G9C A20G C29A | ≤ 0.5
32 | U3A G68C A69C | ≤ 0.5
33 | U3A U26C | 0.884
34 | U3C C5A U8A G25A A45G | ≤ 0.5
35 | U3C A43C C61U | 0.707
36 | U3C A43C C61A | 0.612
37 | U3A G9C A20G C29A G67U | 0.633
38 | U3A U8C C30G C33U | ≤ 0.5
39 | U3A G6C C34G G38C A45G U59G | ≤ 0.5
40 | U3C A15G G23A C60U G68C | ≤ 0.5
41 | U3C A14C A20C | ≤ 0.5
42 | U3C A14G U19A | 0.761

Row | Variant | yeast fitness
43 | U3C C5A C55A C60A | ≤ 0.5
44 | U3A U8C G38C | ≤ 0.5
45 | U3A G51A U53C | 0.648
46 | U3C C4G | 0.891
47 | U3C A20U U64A | 0.594
48 | U3C C4U A69U A70U | ≤ 0.5
49 | U3C A20G U59A | 0.684
50 | U3A U7G A14U G25A G41C | ≤ 0.5
51 | U3C A14G C22A C27G G39C | ≤ 0.5
52 | U3C A20U G52C | ≤ 0.5
53 | U3C A15G G25C C66G | ≤ 0.5
54 | U3C A37U G52A | ≤ 0.5
55 | U3C A37U G52A A57C C60A | ≤ 0.5
56 | U3A G6A | 0.981
57 | U3A G9A G48A | 0.621
58 | U3A U16C C33G | 0.661
59 | U3A U13G C22U A40U C55G A70G | ≤ 0.5
60 | U3C A15C G17C C24A C31U U35C G68C | ≤ 0.5
61 | U3A G12A A14U C46A | ≤ 0.5
62 | U3C A21G A43U | 0.989
63 | U3A G10C A36U A40C C60G A70G | ≤ 0.5

Row | Variant | yeast fitness
64 | U3C A14U A65C | ≤ 0.5
65 | U3C C4U A20C A21U C27G A42U G52A | ≤ 0.5
66 | U3A C49A U53G A57U | 0.798
67 | U3C A36U | 0.656
68 | U3A G9A C29U | 0.751
69 | U3A G41A A69U | 0.617
70 | U3C A43U U53A | ≤ 0.5
71 | U3C A43U A45G G63A | ≤ 0.5
72 | U3A U19A A70C | 0.812
73 | U3A U35G A43U A57C | ≤ 0.5
74 | U3A U19A G68C | 0.712
75 | U3A G38A C66U | ≤ 0.5
76 | U3A G17A C22U C66U | 0.616
77 | U3C A43U | 0.987
78 | U3C A43G | 0.999
79 | U3A G10C A36U A40C | ≤ 0.5
80 | U3A G6C A20U A36U | 0.571
81 | U3A G6A A37C C55G G58C | ≤ 0.5
82 | U3A G48C | 0.842
83 | U3A G48A | 0.844
84 | U3C A20G U64A A65G | ≤ 0.5
